Experimental data published in ChEMBL document CHEMBL4699542, “Design and synthesis of novel methoxypyridine-derived gamma-secretase modulators” (Bioorg Med Chem, 2020).
Converted amounts (≈) assume the structure as drawn.

Assays:
[1] = target: Cytochrome P450 2C9 (Homo sapiens, UniProt P11712); assay: Inhibition of recombinant CYP2C9 (unknown origin) by fluorescence-based assay; assay type: ADME
Outline: (§1)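 Recombinant CYP isoforms (five tested) screened for inhibition in fluorescence-based assays; IC50 in μM.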

[2] = target: Cytochrome P450 2D6 (Homo sapiens, UniProt P10635); assay: Inhibition of recombinant CYP2D6 (unknown origin) by fluorescence-based assay; assay type: ADME; outline: as §1
Chain of Cytochrome P450 2D6 (P10635 whole entry): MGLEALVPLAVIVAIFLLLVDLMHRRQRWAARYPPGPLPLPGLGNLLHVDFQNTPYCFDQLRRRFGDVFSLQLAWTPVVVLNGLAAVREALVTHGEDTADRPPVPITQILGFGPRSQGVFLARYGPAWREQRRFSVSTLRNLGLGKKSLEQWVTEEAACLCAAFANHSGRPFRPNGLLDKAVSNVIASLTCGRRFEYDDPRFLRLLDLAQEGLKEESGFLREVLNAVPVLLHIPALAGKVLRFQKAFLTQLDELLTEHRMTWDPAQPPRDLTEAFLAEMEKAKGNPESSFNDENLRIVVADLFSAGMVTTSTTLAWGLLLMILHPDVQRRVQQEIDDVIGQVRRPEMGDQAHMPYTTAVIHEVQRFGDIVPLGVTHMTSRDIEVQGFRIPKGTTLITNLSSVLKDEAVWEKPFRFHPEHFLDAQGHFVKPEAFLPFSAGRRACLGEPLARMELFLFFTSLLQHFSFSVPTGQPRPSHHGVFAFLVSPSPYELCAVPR

[3] = Volume of distribution at steady state in CD-1 mouse at 1 mg/kg, iv administered as single dose measured up to 24 hrs; assay type: ADME, organism-based; details: in vivo
Outline: (§2)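 Male CD-1 mice, 6–8 weeks old, single tail-vein dose in 3% NMP/45% PEG300/12% ethanol/40% sterile water. Retro-orbital plasma (K3EDTA) taken at 0.083, 0.25, 0.5, 1, 2, 4, 8 and 24 h, n=3/timepoint, analysed by HPLC/MS/MS. Non-compartmental analysis (Model 201, uniform weighting); Tmax read directly from the data.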

[4] = target: Gamma-secretase; assay: Modulation of gamma secretase in human SH-SY5Y cells overexpressing wild type APP751 assessed as inhibition of amyloid beta (35 to 42 residues) formation incubated for overnight by ELISA; assay type: cell-based
Outline: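 SHSY5Y-APP751 cells plated at 75K/well and incubated overnight at 37 °C, then treated 24 h over 10 concentrations ([…]–10 μM, 1:3.16 steps, in duplicate). Medium Aβ42 measured by sandwich ELISA (Aβ35–42 capture, AP-conjugated Aβ1–12 detection, CDP-Star luminescence) against an Aβ42 standard curve.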

[5] = AUClast in CD-1 mouse at 5 mg/kg, po administered as single dose measured up to 24 hrs; assay type: ADME, organism-based; set-up: route oral, dose 5 mg/kg, time <=24; details: in vivo
Outline: (§3)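 Male CD-1 mice, 6–8 weeks old, single dose by tail vein (1 mg/kg, 3% NMP/45% PEG300/12% ethanol/40% water) or oral gavage (5 mg/kg, 5% NMP/95% PEG300). Retro-orbital plasma sampled 0.083 (iv only) to 24 h, n=3/timepoint, and analysed by HPLC/MS/MS. Non-compartmental analysis. Half-life taken from the terminal phase using ≥3 non-zero points after Tmax.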

[6] = target: T1, Cytochrome P450 1A2 (Homo sapiens, UniProt P05177); assay: Inhibition of recombinant CYP1A2 (unknown origin) by fluorescence-based assay; assay type: ADME; outline: as §1
T1 sequence (P05177 whole entry): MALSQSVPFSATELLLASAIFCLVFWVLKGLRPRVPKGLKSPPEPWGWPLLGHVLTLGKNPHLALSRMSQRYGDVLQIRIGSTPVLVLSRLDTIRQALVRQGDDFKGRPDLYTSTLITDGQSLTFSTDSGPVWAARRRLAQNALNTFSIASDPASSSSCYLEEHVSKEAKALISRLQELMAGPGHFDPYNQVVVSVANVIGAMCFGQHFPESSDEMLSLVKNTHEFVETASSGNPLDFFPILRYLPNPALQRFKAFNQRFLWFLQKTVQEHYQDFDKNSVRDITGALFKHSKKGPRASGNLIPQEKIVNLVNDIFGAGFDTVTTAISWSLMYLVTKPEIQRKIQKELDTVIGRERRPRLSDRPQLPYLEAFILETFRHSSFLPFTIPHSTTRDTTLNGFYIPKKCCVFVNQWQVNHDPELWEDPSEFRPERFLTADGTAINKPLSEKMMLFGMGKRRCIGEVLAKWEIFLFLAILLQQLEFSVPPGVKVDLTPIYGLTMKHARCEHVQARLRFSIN

[7] = Metabolic stability in mouse liver microsomes assessed as parent compound remaining at 1 uM incubated for 30 mins; assay type: ADME, Microsome; details: 0.5 h
Outline: (§4)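 Test compound at 1 μM incubated 30 min with human, rat or mouse liver microsomes (1 mg/mL); parent remaining expressed as %.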

[8] = AUClast in CD-1 mouse at 1 mg/kg, iv administered as single dose measured up to 24 hrs; assay type: ADME, organism-based; set-up: route intravenous, dose 1 mg/kg, time <=24; details: in vivo; outline: as §3
[9] = target: Cytochrome P450 3A4 (Homo sapiens, UniProt P08684); assay: Inhibition of recombinant CYP3A4 (unknown origin) by fluorescence-based assay; assay type: ADME
Chain of Cytochrome P450 3A4 (P08684 whole entry): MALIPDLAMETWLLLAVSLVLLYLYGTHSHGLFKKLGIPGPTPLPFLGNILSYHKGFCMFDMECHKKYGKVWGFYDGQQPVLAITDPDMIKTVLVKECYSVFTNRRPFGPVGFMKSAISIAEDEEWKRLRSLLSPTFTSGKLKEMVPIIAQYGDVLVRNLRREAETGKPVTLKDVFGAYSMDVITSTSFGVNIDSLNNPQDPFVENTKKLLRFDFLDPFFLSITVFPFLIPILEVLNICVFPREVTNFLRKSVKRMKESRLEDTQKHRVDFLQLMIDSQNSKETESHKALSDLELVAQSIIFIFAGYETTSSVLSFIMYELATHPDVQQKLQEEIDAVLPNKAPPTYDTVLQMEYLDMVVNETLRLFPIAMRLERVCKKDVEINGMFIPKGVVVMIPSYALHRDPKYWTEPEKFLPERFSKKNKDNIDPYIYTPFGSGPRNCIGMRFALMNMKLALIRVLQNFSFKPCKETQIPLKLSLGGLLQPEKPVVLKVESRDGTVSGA

[10] = Efflux ratio of apparent permeability from basolateral to apical membrane over apical to basolateral membrane in MDCK-MDR1 cells; assay type: ADME, cell-based, Canis lupus familiaris; details: dog
Outline: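 Calculated as B-A/A-B apparent permeability ratio across MDR1-MDCK cell monolayers; A-B permeability expressed as ×10⁻⁶ cm/s.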

[11] = target: Cytochrome P450 2C19 (Homo sapiens, UniProt P33261); assay: Inhibition of recombinant CYP2C19 (unknown origin) by fluorescence-based assay; assay type: ADME; outline: as §1
Chain of Cytochrome P450 2C19 (P33261 whole entry): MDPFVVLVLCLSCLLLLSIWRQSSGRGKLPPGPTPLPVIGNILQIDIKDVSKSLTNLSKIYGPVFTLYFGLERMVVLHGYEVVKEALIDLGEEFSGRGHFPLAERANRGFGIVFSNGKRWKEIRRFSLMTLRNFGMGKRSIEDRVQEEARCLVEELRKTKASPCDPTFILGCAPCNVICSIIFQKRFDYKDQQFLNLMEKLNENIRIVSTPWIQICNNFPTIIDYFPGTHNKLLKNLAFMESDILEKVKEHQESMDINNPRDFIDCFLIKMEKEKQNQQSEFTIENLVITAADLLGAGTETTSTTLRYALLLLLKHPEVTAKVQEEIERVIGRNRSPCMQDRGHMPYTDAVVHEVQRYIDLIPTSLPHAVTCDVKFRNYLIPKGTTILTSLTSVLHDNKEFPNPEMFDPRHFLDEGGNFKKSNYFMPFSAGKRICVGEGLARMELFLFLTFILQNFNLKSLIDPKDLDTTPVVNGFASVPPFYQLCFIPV

[12] = Oral bioavailability in CD-1 mouse at 5 mg/kg administered as single dose measured up to 24 hrs; assay type: ADME, organism-based; details: in vivo
Outline: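 CD-1 mouse PK after single iv (1 mg/kg) and oral gavage (5 mg/kg) dosing, with plasma sampled to 24 h (n=3/timepoint) and measured by HPLC/MS/MS. F(%) = (AUC0-inf po × Dose iv)/(AUC0-inf iv × Dose po) × 100.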

[13] = Half life in CD-1 mouse at 1 mg/kg, iv administered as single dose measured up to 24 hrs; assay type: ADME, organism-based; details: mouse, in vivo, 1 mg/kg, 24 h; outline: as §3
[14] = target: Voltage-gated inwardly rectifying potassium channel KCNH2 (Homo sapiens, UniProt Q12809); assay: Inhibition of human ERG expressed in HEK293 cells by patch clamp assay; assay type: cell-based
Chain of Voltage-gated inwardly rectifying potassium channel KCNH2 (Q12809 whole entry): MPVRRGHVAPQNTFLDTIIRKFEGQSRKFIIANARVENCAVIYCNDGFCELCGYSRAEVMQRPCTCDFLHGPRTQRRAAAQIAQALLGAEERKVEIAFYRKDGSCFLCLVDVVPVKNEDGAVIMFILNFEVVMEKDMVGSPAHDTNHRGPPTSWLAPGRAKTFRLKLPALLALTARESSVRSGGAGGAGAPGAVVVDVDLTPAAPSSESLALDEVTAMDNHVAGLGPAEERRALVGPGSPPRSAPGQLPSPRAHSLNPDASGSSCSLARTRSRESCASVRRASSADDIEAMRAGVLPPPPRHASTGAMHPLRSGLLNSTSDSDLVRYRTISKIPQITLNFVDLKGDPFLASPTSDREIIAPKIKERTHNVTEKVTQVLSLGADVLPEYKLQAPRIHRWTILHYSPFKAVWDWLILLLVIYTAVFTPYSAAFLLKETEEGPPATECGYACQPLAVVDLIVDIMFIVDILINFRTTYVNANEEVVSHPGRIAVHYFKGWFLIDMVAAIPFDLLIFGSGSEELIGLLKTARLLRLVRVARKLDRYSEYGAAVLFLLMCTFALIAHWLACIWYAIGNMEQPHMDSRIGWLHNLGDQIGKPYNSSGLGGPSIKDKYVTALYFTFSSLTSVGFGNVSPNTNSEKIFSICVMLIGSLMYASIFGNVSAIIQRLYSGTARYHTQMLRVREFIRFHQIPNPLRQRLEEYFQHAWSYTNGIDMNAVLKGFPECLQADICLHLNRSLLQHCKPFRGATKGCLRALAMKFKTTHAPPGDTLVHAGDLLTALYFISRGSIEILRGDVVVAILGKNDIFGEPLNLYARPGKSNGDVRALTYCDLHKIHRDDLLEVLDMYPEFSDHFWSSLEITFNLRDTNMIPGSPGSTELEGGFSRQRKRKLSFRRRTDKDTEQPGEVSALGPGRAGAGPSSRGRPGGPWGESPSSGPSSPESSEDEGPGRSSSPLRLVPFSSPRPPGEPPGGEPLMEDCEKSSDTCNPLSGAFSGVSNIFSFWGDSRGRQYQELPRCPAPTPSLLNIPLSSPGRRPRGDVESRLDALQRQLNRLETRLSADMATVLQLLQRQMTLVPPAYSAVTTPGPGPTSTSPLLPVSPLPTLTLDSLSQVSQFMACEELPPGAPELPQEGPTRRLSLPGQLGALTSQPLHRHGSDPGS

[15] = Apparent permeability from apical to basolateral membrane in MDCK-MDR1 cells; assay type: ADME, cell-based, Canis lupus familiaris; details: dog
Outline: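 Apical-to-basolateral apparent permeability (×10⁻⁶ cm/s) measured across MDR1-MDCK cell monolayers.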

[16] = Metabolic stability in rat liver microsomes assessed as parent compound remaining at 1 uM incubated for 30 mins; assay type: ADME, Microsome; details: 0.5 h; outline: as §4
[17] = Ratio of drug concentration in CD-1 mouse brain to plasma at 5 mg/kg, po measured after 1 hr; assay type: ADME, organism-based
Outline: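 Male CD-1 mice dosed once iv (1 mg/kg) or by oral gavage (5 mg/kg). Brain and plasma collected 1 h post dose (n=3/timepoint). Drug levels by HPLC/MS/MS; brain/plasma ratio calculated from these levels.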

[18] = Ratio of drug concentration in CD-1 mouse brain to plasma at 0.4 mg/kg, iv measured after 1 hr; assay type: ADME, organism-based
[19] = Kinetic aqueous solubility of the compound in pH 7.4 PBS buffer by UV/Visible absorbance analysis; assay type: physicochemical; details: read-out: Kinetic_solubility
Outline: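 Kinetic solubility determined in PBS at pH 7.4 by UV/Vis absorbance, reported in μM.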

[20] = Tmax in CD-1 mouse at 5 mg/kg, po administered as single dose measured up to 24 hrs; assay type: ADME, organism-based; details: in vivo
Outline: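 Male CD-1 mice, 6–8 weeks old, single oral gavage dose in 5% NMP/95% PEG300. Plasma (K3EDTA, retro-orbital, under isoflurane) taken at 0.25, 0.5, 1, 2, 4, 8 and 24 h, n=3/timepoint, analysed by HPLC/MS/MS. Non-compartmental extravascular analysis (Model 200); Tmax taken directly from the data.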

[21] = Cmax in CD-1 mouse at 1 mg/kg, iv administered as single dose measured up to 24 hrs; assay type: ADME, organism-based; set-up: route intravenous, dose 1 mg/kg, time <=24; details: in vivo; outline: as §3
[22] = Cmax in CD-1 mouse at 5 mg/kg, po administered as single dose measured up to 24 hrs; assay type: ADME, organism-based; set-up: route oral, dose 5 mg/kg, time <=24; details: in vivo; outline: as §3
[23] = Tmax in CD-1 mouse at 1 mg/kg, iv administered as single dose measured up to 24 hrs; assay type: ADME, organism-based; details: in vivo; outline: as §2
[24] = AUC infinity in CD-1 mouse at 1 mg/kg, iv administered as single dose measured up to 24 hrs; assay type: ADME, organism-based; set-up: route intravenous, dose 1 mg/kg, time <=24; details: in vivo; outline: as §3
[25] = Metabolic stability in human liver microsomes assessed as parent compound remaining at 1 uM incubated for 30 mins; assay type: ADME, Microsome; details: microsomes, 0.5 h, 1 µM; outline: as §4
[26] = AUC infinity in CD-1 mouse at 5 mg/kg, po administered as single dose measured up to 24 hrs; assay type: ADME, organism-based; set-up: route oral, dose 5 mg/kg, time <=24; details: in vivo; outline: as §3
[27] = Half life in CD-1 mouse at 5 mg/kg, po administered as single dose measured up to 24 hrs; assay type: ADME, organism-based; details: in vivo; outline: as §3

Chain of Cytochrome P450 2C9 (P11712 whole entry, canonical isoform): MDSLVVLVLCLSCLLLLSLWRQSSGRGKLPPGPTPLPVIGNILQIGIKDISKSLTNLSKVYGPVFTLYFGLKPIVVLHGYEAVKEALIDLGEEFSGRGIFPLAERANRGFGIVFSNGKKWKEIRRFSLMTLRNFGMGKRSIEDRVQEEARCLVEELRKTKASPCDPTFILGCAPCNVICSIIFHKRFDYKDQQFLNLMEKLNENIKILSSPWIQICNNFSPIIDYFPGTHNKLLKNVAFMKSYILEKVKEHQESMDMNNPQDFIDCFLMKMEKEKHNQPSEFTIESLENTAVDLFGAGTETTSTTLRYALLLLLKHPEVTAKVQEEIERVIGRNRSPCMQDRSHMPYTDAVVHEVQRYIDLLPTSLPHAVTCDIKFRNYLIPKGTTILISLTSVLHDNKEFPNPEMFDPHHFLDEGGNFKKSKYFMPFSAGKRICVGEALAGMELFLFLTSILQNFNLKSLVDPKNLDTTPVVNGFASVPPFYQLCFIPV

| Structure (SMILES) | IC50 [1] [µM] | IC50 [2] [µM] | IC50 [4] [µM] | IC50 [6] [µM] | Stabilty [7] [%] | IC50 [9] [µM] | IC50 [11] [µM] | IC50 [14] [µM] | Papp [15] | Stabilty [16] [%] | solubility kinetic [19] [µM] | Stabilty [25] [%] | other results |
| --- | --- | --- | --- | --- | --- | --- | --- | --- | --- | --- | --- | --- | --- |
| CCn1nc(C2(C)CC2)cc1Nc1nc(-c2ccc(-n3cnc(C)c3)c(OC)n2)cs1 | > 100 | > 100 | 0.032 | > 100 | 81 | 4.1 | > 100 | 12.3 | 18.5 10^-6 cm/s | 73 | 6.7 (≈ 2.92 µg/mL) | 67 | Vdss [3]: 3.609 L/kg; AUClast [5]: 3976 ng·h/mL; AUClast [8]: 1247 ng·h/mL; Ratio [10]: 1.3; F [12]: 63.8%; t1/2 [13]: 3.84 h; BPR [17]: 0.57; BPR [18]: 0.62; Tmax [20]: 2 h; Cmax [21]: 384 ng/mL; Cmax [22]: 592 ng/mL; Tmax [23]: 4.98 min; AUC [24]: 1378 ng·h/mL |
| CCn1nc(C(F)(F)F)cc1Nc1nc(-c2ccc(-n3cnc(C)c3)c(OC)n2)cs1 | 47 | > 100 | 0.058 | 9.1 | 71 | 5.3 | 12 |  | 23.3 10^-6 cm/s | 96 | 15 (≈ 6.74 µg/mL) | 84 | Vdss [3]: 3.64 L/kg; AUClast [5]: 1727 ng·h/mL; AUClast [8]: 605 ng·h/mL; F [12]: 76%; t1/2 [13]: 1.6 h; AUC [26]: 2369 ng·h/mL; BPR [17]: 0.62; BPR [18]: 0.73; Tmax [20]: 1 h; Cmax [21]: 359 ng/mL; Cmax [22]: 470 ng/mL; Tmax [23]: 4.98 min; AUC [24]: 623 ng·h/mL |
| COc1nc(-c2csc(Nc3c4c(nn3CCF)CCC4)n2)ccc1-n1cnc(C)c1 | > 100 | > 100 | 0.064 | > 100 | 60 | 10.5 | 35 | 2.88 |  | 68 | 23 (≈ 10.1 µg/mL) | 58 |  |
| COc1nc(-c2csc(Nc3c4c(nn3C(C)(C)C)CCCC4)n2)ccc1-n1cnc(C)c1 | 47 | > 100 | 0.071 | 9.1 | 23 | 5.3 | 12 | 7.18 | 14.8 10^-6 cm/s | 63 | 34 (≈ 15.8 µg/mL) | 19 | Ratio [10]: 0.9 |
| COc1nc(-c2csc(Nc3c4c(nn3C)CCC4)n2)ccc1-n1cnc(C)c1 | > 100 | > 100 | 0.08 | > 100 | 75 | 4.5 | 37 | 0.92 | 22.3 10^-6 cm/s | 71 | 44 (≈ 17.9 µg/mL) | 76 | Vdss [3]: 3.18 L/kg; AUClast [5]: 2700 ng·h/mL; AUClast [8]: 723 ng·h/mL; Ratio [10]: 1.9; F [12]: 74.6%; t1/2 [13]: 1.9 h; BPR [17]: 0.22; BPR [18]: 0.21; Tmax [20]: 1 h; Cmax [21]: 478 ng/mL; t1/2 [27]: 1.6 h; Cmax [22]: 580 ng/mL; Tmax [23]: 4.98 min |
| COc1nc(-c2csc(Nc3c4c(nn3CCO)CCCC4)n2)ccc1-n1cnc(C)c1 | > 100 | > 100 | 0.144 | > 100 | 58 | 30 | 76 | 2.63 | 18 10^-6 cm/s | 78 | 31 (≈ 14 µg/mL) | 40 |  |
| COc1nc(-c2csc(Nc3c4c(nn3CC(F)(F)F)CCC4)n2)ccc1-n1cnc(C)c1 | 11 | > 100 | 0.036 | 27 | 46 | 1.4 | 7.1 |  | 17.6 10^-6 cm/s | 72 | 22 (≈ 10.5 µg/mL) | 66 |  |
| COc1nc(-c2csc(Nc3c4c(nn3CC(C)(C)O)CCCC4)n2)ccc1-n1cnc(C)c1 | 9 | > 100 | 0.038 | > 100 | 78 |  | 3.9 |  | 17.5 10^-6 cm/s | 57 | 22 (≈ 10.6 µg/mL) | 12 |  |
| COc1nc(-c2csc(Nc3c4c(nn3CCCO)CCCC4)n2)ccc1-n1cnc(C)c1 | > 100 | > 100 | 0.05 | > 100 | 32 | 2.2 | 31 |  |  | 52 | 23 (≈ 10.7 µg/mL) | 17 |  |
| COc1nc(-c2csc(Nc3cc(C(C)(C)C)nn3CC(F)(F)F)n2)ccc1-n1cnc(C)c1 | 20 | > 100 | 0.073 | 18 | 93 | 1 | 9 |  |  | 90 | 1.7 (≈ 0.836 µg/mL) | 47 |  |
| CCn1nc2c(c1Nc1nc(-c3ccc(-n4cnc(C)c4)c(OC)n3)cs1)CCCCC2 | 37 | > 100 | 0.032 | > 100 | 15 | 11 | 85 |  |  | 41 | 4.3 (≈ 1.93 µg/mL) | 0.1 |  |
